Test results as given in ChEMBL document CHEMBL2401698 (J Med Chem, 2013).
The source made the active and inactive calls.

What was measured:
Adenosine receptor A1 [1] = target: T1, Adenosine receptor A1 (Mus musculus, UniProt Q60612); assay: Agonist activity at mouse adenosine A1 receptor expressed in HEK293 cell membranes assessed as inhibition of forskolin-stimulated cAMP production preincubated for 30 mins prior to forskolin-treatment measured after 15 mins by ELISA; assay type: functional, cell-based
T1 sequence (Q60612 whole entry): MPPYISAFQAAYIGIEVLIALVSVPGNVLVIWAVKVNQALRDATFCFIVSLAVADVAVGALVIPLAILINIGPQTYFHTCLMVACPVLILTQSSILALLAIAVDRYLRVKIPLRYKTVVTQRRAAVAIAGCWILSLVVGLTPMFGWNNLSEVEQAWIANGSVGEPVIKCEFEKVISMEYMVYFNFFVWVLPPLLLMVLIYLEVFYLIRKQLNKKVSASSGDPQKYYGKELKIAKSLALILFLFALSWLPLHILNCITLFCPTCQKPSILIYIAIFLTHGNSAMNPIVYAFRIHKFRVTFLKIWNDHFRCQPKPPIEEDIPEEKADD

[2] = target: Adenosine receptor A2a (Mus musculus) (UniProt Q60613); assay: Displacement of [3H]2-[p-(2-carboxyethyl)phenylethylamino]-5'-N-ethylcarboxamidoadenosine from mouse adenosine A2A receptor expressed in HEK293 cell membranes at 10 uM after 60 mins by liquid scintillation counting analysis relative to control
[3] = target: T2, Adenosine receptor A1 (Mus musculus) (UniProt Q60612); assay: Displacement of [125I]N6-(4-amino-3-iodobenzyl)adenosine-5'-N-methyluronamide from mouse adenosine A1 receptor expressed in HEK293 cell membranes at 10 uM after 60 mins by liquid scintillation counting analysis relative to control
T2 sequence (whole entry): T1 sequence (Q60612 whole entry)

[4] = target: T3, Adenosine receptor A1 (Homo sapiens) (UniProt P30542); assay: Displacement of [3H]N6-R-phenylisopropyladenosine from human adenosine A1 receptor expressed in CHO cell membranes at 10 uM after 60 mins by liquid scintillation counting analysis relative to control
T3 sequence (whole entry): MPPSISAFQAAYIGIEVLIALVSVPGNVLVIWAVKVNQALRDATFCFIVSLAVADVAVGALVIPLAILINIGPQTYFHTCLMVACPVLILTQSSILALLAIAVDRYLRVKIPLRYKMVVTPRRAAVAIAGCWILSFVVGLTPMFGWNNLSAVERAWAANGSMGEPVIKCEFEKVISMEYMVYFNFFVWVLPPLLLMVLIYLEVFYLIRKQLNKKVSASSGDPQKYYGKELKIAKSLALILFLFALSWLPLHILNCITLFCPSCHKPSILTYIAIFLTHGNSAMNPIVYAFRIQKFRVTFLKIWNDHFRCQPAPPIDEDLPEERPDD

[5] = target: Adenosine receptor A2a (Homo sapiens) (UniProt P29274); assay: Displacement of [3H]2-[p-(2-carboxyethyl)phenylethylamino]-5'-N-ethylcarboxamidoadenosine from human adenosine A2A receptor expressed in HEK293 cell membranes at 10 uM after 60 mins by liquid scintillation counting analysis relative to control
[6] = target: T4, Adenosine receptor A3 (Homo sapiens) (UniProt P0DMS8); assay: Activity at human adenosine A3 receptor expressed in CHO cell membranes assessed as inhibition of forskolin-stimulated cAMP production at 10 uM preincubated for 30 mins prior to forskolin-treatment measured after 15 mins by ELISA relative to 5'-N-ethylcarboxamidoadenosine; assay type: functional, cell-based
T4 sequence (whole entry): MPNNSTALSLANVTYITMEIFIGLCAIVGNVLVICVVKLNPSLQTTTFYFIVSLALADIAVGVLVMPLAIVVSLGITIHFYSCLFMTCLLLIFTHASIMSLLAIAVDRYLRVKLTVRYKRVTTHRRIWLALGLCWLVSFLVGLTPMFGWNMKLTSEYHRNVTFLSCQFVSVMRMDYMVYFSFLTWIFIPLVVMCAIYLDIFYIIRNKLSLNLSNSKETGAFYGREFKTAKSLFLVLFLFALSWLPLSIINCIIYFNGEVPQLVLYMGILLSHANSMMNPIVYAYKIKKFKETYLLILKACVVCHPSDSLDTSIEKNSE
In short: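 Whole CHO cells stably expressing hA3AR, plated 24 h, washed with DMEM/50 mM HEPES pH 7.4. […] Forskolin (10 μM) then added for 15 min. Lysed in 0.1 M HCl; cAMP by enzyme immunoassay at 450 nm. Efficacy as % of reference maximum; mean ± SEM, n = 3–5.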

[7] = target: T5, Adenosine receptor A3 (Mus musculus) (UniProt Q61618); assay: Displacement of [125I]N6-(4-amino-3-iodobenzyl)adenosine-5'-N-methyluronamide from mouse adenosine A3 receptor expressed in HEK293 cell membranes at 10 uM after 60 mins by liquid scintillation counting analysis relative to control
T5 sequence (whole entry): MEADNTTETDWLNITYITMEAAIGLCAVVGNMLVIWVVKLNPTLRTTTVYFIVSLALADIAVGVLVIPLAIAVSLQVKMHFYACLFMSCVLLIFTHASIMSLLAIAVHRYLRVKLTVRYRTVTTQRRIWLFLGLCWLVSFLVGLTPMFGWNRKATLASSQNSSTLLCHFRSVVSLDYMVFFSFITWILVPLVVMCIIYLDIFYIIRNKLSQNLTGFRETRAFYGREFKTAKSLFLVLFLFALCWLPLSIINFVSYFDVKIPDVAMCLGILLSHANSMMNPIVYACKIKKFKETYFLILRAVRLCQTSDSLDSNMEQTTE

[8] = target: T5, Adenosine receptor A3 (Mus musculus); assay: Agonist activity at mouse adenosine A3 receptor expressed in HEK293 cell membranes assessed as inhibition of forskolin-stimulated cAMP production preincubated for 30 mins prior to forskolin-treatment measured after 15 mins by ELISA relative to control; assay type: functional, cell-based
Adenosine receptor A3 = target: T6, Adenosine receptor A3 (Mus musculus, UniProt Q61618); assay: Agonist activity at mouse adenosine A3 receptor expressed in HEK293 cell membranes assessed as inhibition of forskolin-stimulated cAMP production preincubated for 30 mins prior to forskolin-treatment measured after 15 mins by ELISA; assay type: functional, cell-based
T6 sequence (Q61618 whole entry): T5 sequence (whole entry)

[9] = target: T5, Adenosine receptor A3 (Mus musculus); assay: Activity at mouse adenosine A3 receptor expressed in HEK293 cell membranes assessed as inhibition of forskolin-stimulated cAMP production preincubated for 30 mins prior to forskolin-treatment measured after 15 mins by ELISA relative to 2-chloro-N6-(3-iodobenzyl)adenosine-5'-N-methyluronamide; assay type: functional, cell-based
CHO = assay: Selectivity ratio of Ki for human adenosine A2A receptor expressed in HEK293 cell membranes to Ki for human adenosine A3 receptor expressed in CHO cell membranes; assay type: cell-based
[10] = target: T2, Adenosine receptor A1 (Mus musculus); assay: Agonist activity at mouse adenosine A1 receptor expressed in HEK293 cell membranes assessed as inhibition of forskolin-stimulated cAMP production up to 10 uM […] measured after 15 mins […]; assay type: functional, cell-based
In short: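 2 × 10^5 cells/tube coincubated with forskolin (10 μM) and ligand, up to 10 μM, for 15 min at 37 °C. Stopped with 1 N HCl; cAMP by competitive binding assay. Full agonist 44 as reference; sigmoidal fit; mean ± SEM, n = 4–7.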

[11] = target: Adenosine receptors; A1 & A3 (Homo sapiens) (UniProt P30542+P0DMS8); assay: Selectivity ratio of Ki for human adenosine A1 receptor to Ki for human adenosine A3 receptor
Mus musculus [12] = species on record: Mus musculus; assay: Selectivity ratio of Ki for mouse adenosine A2A receptor to Ki for mouse adenosine A3 receptor
Mus musculus [13] = assay: Antiallodynic activity in CD-1 mouse chronic constriction injury-induced neuropathic pain model assessed as effect on contralateral paw withdrawal threshold at 3 micromol/kg, ip; assay type: functional, organism-based
In short: (§1)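 Male CD-1 mice (25–30 g) with chronic constriction injury of left sciatic nerve under isoflurane. At peak mechanoallodynia on day 7, given 3 μmol/kg ip in 5% DMSO/saline, or vehicle; n = 6. Paw withdrawal thresholds (g) measured on ipsilateral and contralateral paws over time. Experimenters blinded.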

Mus musculus [14] = assay: Antiallodynic activity in CD-1 mouse chronic constriction injury-induced neuropathic pain model assessed as reversal of mechanoallodynia at 3 micromol/kg, ip measured 1 to 5 hrs post-treatment in presence of MRS1523; assay type: functional, organism-based
Mus musculus [15] = assay: Antiallodynic activity in CD-1 mouse chronic constriction injury-induced neuropathic pain model assessed as reversal of mechanoallodynia at 3 micromol/kg, ip at 1 hr post-treatment; assay type: functional, organism-based; in short: as §1
Mus musculus [16] = assay: Antiallodynic activity in adenosine A3 receptor knockout C57BL/6J mouse chronic constriction injury-induced neuropathic pain model assessed as reversal of mechanoallodynia at 3 micromol/kg, ip measured 1 to 5 hrs post-treatment
Mus musculus [17] = species on record: Mus musculus; assay: Selectivity ratio of Ki for mouse adenosine A1 receptor to Ki for mouse adenosine A3 receptor
Adenosine receptor A1 [18] = target: T1, Adenosine receptor A1; assay: Partial agonist activity at mouse adenosine A1 receptor expressed in HEK293 cell membranes assessed as inhibition of forskolin-stimulated cAMP production preincubated for 30 mins prior to forskolin-treatment measured after 15 mins by ELISA; assay type: functional, cell-based

Chain of Adenosine receptor A2a (Mus musculus) (Q60613 whole entry): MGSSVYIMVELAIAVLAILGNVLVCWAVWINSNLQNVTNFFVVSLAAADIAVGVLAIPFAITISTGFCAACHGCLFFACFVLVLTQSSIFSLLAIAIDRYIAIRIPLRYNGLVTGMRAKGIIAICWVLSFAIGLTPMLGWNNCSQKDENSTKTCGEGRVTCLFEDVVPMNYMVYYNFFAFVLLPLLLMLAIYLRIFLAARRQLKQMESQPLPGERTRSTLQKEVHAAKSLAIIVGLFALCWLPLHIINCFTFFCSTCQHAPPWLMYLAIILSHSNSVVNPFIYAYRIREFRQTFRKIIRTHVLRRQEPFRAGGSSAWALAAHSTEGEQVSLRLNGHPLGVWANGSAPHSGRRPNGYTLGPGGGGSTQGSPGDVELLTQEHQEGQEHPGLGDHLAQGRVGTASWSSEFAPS
Chain of Adenosine receptor A2a (Homo sapiens) (P29274 whole entry): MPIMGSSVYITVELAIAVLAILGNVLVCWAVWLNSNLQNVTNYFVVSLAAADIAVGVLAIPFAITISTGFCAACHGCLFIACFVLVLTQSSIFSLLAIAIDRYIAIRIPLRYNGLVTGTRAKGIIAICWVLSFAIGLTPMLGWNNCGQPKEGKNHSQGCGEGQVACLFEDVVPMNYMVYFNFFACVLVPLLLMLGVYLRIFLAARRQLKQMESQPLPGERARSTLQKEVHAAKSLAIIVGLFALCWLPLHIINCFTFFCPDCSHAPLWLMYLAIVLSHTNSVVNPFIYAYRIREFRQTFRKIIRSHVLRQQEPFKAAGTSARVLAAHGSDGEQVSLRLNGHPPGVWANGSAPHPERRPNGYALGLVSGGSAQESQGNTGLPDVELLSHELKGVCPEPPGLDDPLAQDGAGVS

inhibition [2]	inhibition [3]	inhibition [4]	inhibition [5]	Efficacy [6]	Emax [8]	SMILES	further results
–	–	–	–	–	–	OC[C@H]1O[C@@H](n2cnc3c(NC4CCCC4)nc(Cl)nc32)[C@H](O)[C@@H]1O	EC50 (Adenosine receptor A1 [1]): 17.7 nM
1%	18%	10%	15%	7.2%	–	O=S(=O)(O)c1ccc(CCNc2nc(C#Cc3ccccc3)nc3c2ncn3[C@H]2[C@H](O)[C@H](O)[C@@H]3C[C@@H]32)cc1	–
16%	23%	–	–	–	–	O[C@@H]1[C@H](O)[C@@H]2C[C@@H]2[C@H]1n1cnc2c(NCC(c3ccccc3)c3ccccc3)nc(C#Cc3ccccc3Cl)nc21	inhibition [7]: 54%
49%	49%	–	–	–	–	CCNc1nc(C#Cc2ccccc2)nc2c1ncn2[C@H]1[C@H](O)[C@H](O)[C@@H]2C[C@@H]21	–
0%	7%	9%	1%	93.8%	–	CNC(=O)[C@@]12C[C@@H]1[C@@H](n1cnc3c(NCCc4ccc(S(=O)(=O)O)cc4)nc(C#Cc4ccccc4)nc31)[C@H](O)[C@@H]2O	–
8%	–	–	–	–	–	CNc1nc(C#Cc2ccccc2)nc2c1ncn2[C@H]1[C@H](O)[C@H](O)[C@@H]2C[C@@H]21	–
0%	–	–	–	–	–	O[C@@H]1[C@H](O)[C@@H]2C[C@@H]2[C@H]1n1cnc2c(NCc3cccc(Cl)c3)nc(C#Cc3ccc(-c4ccccc4)cc3)nc21	–
–	–	–	–	–	41%	CNC(=O)[C@H]1O[C@@H](n2cnc3c(NCc4cccc(I)c4)nc(Cl)nc32)[C@H](O)[C@@H]1O	–
1%	25%	11%	32%	105%	47%	CNC(=O)[C@@]12C[C@@H]1[C@@H](n1cnc3c(NCCc4ccccc4)nc(C#Cc4ccccc4)nc31)[C@H](O)[C@@H]2O	EC50 (Adenosine receptor A3): 3.33 nM; Efficacy [9]: 115%
1%	15%	16%	7%	98.2%	50%	CNC(=O)[C@@]12C[C@@H]1[C@@H](n1cnc3c(NCc4cccc(Cl)c4)nc(C#Cc4cccc(S(=O)(=O)O)c4)nc31)[C@H](O)[C@@H]2O	Ratio Ki (CHO): > 10000; inhibition [10]: inactive; Ratio Ki [11]: > 10000; Ratio Ki (Mus musculus [12]): > 1000; EC50 (Adenosine receptor A3): 2.6 nM; Activity (Mus musculus [13]): inactive; Efficacy [9]: 89.3%; Activity (Mus musculus [14]): Active; Activity (Mus musculus [15]): Active; Activity (Mus musculus [16]): inactive; Ratio Ki (Mus musculus [17]): > 1000
11%	47%	–	–	–	–	CCNc1nc(C#Cc2ccccc2Cl)nc2c1ncn2[C@H]1[C@H](O)[C@H](O)[C@@H]2C[C@@H]21	inhibition [7]: 50%
14%	–	–	23%	96.8%	45%	CNC(=O)[C@@]12C[C@@H]1[C@@H](n1cnc3c(NCc4cccc(Cl)c4)nc(C#Cc4ccc(S(=O)(=O)O)cc4)nc31)[C@H](O)[C@@H]2O	EC50 (Adenosine receptor A3): 13 nM; Activity (Mus musculus [13]): inactive; Efficacy [9]: 95.7%; Activity (Mus musculus [15]): Active; Activity (Mus musculus [16]): Active; EC50 (Adenosine receptor A1 [18]): 495 nM
